The text below walks through data of ChEMBL document CHEMBL1275382, “Synthesis and SAR studies of chiral non-racemic dexoxadrol analogues as uncompetitive NMDA receptor antagonists” (Bioorg Med Chem, 2010).

One may read the Ki as a dissociation constant, usually derived from enzyme kinetics or from competition with a known ligand. A high value points to a looser hold on the target.

Assay [1] addresses Sigma non-opioid intracellular receptor 1 (Homo sapiens, UniProt Q99720). As to the kind of experiment: Binding affinity to sigma1 receptor. In a few lines:
(§1)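 Radioligand competition binding with at least six test-compound concentrations, each run in triplicate. Incubations were stopped by rapid filtration through filters presoaked 2 h in 0.5% aqueous polyethylenimine, and bound radioactivity was counted by solid scintillation. IC50 came from non-linear regression and Ki from the Cheng–Prusoff equation. Values are mean ± SEM of three independent experiments.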

Assay [2] can be described thus: Binding affinity to sigma2 receptor. In a few lines: as §1
Assay [3] in a line: Binding affinity to NMDA receptor ifenprodil binding site. In a few lines:
as §1

Sigma non-opioid intracellular receptor 1, sequence (Q99720 whole entry): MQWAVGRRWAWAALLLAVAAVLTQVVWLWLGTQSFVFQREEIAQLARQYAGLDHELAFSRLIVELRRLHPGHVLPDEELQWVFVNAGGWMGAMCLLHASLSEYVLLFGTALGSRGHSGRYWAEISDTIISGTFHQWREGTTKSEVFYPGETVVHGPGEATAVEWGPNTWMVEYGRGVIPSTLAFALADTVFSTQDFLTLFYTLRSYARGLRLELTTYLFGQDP

As for `FC1(F)CCNC(C2COC(c3ccccc3)(c3ccccc3)O2)C1` (racemic), the Ki in assay [1] is more than 800 nM; in assay [2], more than 1000 nM; in assay [3], more than 1000 nM.
On to `FC1CCNC(C2COC(c3ccccc3)(c3ccccc3)O2)C1` (racemic), for which the inhibition constant (Ki) in assay [1] was more than 800 nM; in assay [2], more than 1000 nM; in assay [3], more than 1000 nM.
Take `OC1CCNC(C2COC(c3ccccc3)(c3ccccc3)O2)C1` (racemic): the Ki in assay [1] is more than 800 nM; in assay [2] it was more than 1000 nM; in assay [3] it was more than 1000 nM.
With `O=C1CCNC(C2COC(c3ccccc3)(c3ccccc3)O2)C1` (racemic), the inhibition constant (Ki) was more than 800 nM in assay [1], more than 1000 nM in assay [2] and more than 1000 nM in assay [3].
`c1ccc(C2(c3ccccc3)OCC(C3CCCCN3)O2)cc1` (racemic) [DIOXADROL]: the Ki is more than 800 nM in assay [1], more than 1000 nM in assay [2] and more than 1000 nM in assay [3].
